Calls of active or inactive are those of the source. The calls are words filed in the database; no cut-off is given here.
Tests used:
[1] = organism: Cavia porcellus; experiment: Antagonist activity at adrenergic receptor in guinea pig vas deferens assessed as inhibition of electrically-induced release of norepinephrine measured every 10 mins; format: tissue-based
How it was run: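 Isolated guinea pig vas deferens in Krebs solution, stimulated transmurally for 15 s every 4 min at 25-35 shocks/s, 0.1 ms pulses, supramaximal 110-120 V. Salts were dissolved in distilled water, with a fresh preparation for each drug. Responses were read at 10-min intervals. ID50, the bath concentration giving 50% inhibition, came from dose-response curves of at least three concentrations, as free base.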

[2] = organism: Cavia porcellus; experiment: Equipotent molar ratio, ratio of compound ID50 to guanethidine ID50 for adrenergic receptor in guinea pig vas deferens assessed as inhibition of electrically-induced release of norepinephrine
[3] = organism: Cavia porcellus; experiment: Antagonist activity at adrenergic receptor in guinea pig vas deferens assessed as inhibition of electrically-induced release of norepinephrine at 1 x 10^-4 M measured every 10 mins; format: tissue-based

Compound	ID50 [1]	EPMR [2]	inhibition [3]
N=C(N)N[C@@H]1C[C@H]1c1ccccc1	5.05 µM	2.52	–
N=C(N)NC/C=C/C1CCCCC1	7.7 ×10⁻⁷ M	0.39	–
N=C(N)NCCc1ccc2ccccc2c1	5 µM	2.5	–
N=C(N)NCC1Cc2ccccc21 (stereo unspecified)	2.5 µM	1.25	–
N=C(N)NCCc1cccc2ccccc12	1.2 ×10⁻⁵ M	6	–
N=C(N)NC1CCc2ccc([N+](=O)[O-])cc21 (stereo unspecified)	2 ×10⁻⁵ M	10	–
N=C(N)NC[C@@H]1C[C@H]1c1ccccc1	7.3 µM	3.65	–
N=C(N)NC1Cc2ccccc2C1	–	–	inactive
N=C(N)NCCN1CCCCCCC1	2 µM	–	–
N=C(N)NCc1cccc2ccccc12	1.9 ×10⁻⁷ M	0.095	–
N=C(N)NC[C@H]1C[C@H]1c1ccccc1 (relative stereo)	9.1 µM	4.55	–
N=C(N)NC/C=C\C1CCCCC1	9.8 ×10⁻⁸ M	0.049	–
COc1ccc2c(c1)CCC2NC(=N)N (stereo unspecified)	–	–	inactive
N=C(N)NC1CCc2ccccc21 (stereo unspecified)	5.8 µM	2.9	–
N=C(N)N[C@H]1C[C@H]1c1ccccc1 (relative stereo)	–	–	inactive
